Calls of active or inactive are those of the source. The calls are words filed in the database; no cut-off is given here.
Key:
[1] = test system: Candida albicans; experiment: Antifungal activity against Candida albicans DAY185 assessed as lowest compound concentration causing =>80% reduction in cell viability after 48 hrs by XTT assay; format: organism-based
[2] = test system: Candida albicans; experiment: Antifungal activity against Candida albicans DAY185 assessed as inhibition of biofilm formation after 48 hrs by XTT assay; format: functional, organism-based
[3] = test system: MIA PaCa-2; experiment: Cytotoxicity against human MIAPaCa2 after 24 hrs by MTT assay; format: cell-based; conditions: MIA PaCa-2, 24 h
Outline: (§1)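 MIA PaCa-2 cells, 10^4 per well, attached overnight at 37 °C, 5% CO2; compounds in DMSO added (final DMSO 1% by vol.), 24 h exposure; viability by MTT assay.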

[4] = test system: Candida albicans; experiment: Antifungal activity against Candida albicans DAY185 assessed as truncated hyphae formation at 50 uM after 24 hrs by phase contrast microscopic analysis; format: functional, organism-based
Outline: (§2)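 BHI overnight cells washed, suspended in PBS, seeded 1×10^6 cells/well, 37 °C 1 h; non-adherent cells washed off; RPMI 1640 with 2% glucose plus compound in DMSO (1% by vol.), 37 °C up to 24 h; germ tubes/hyphae scored by phase contrast microscopy (×200) at 2.5, 6 and 24 h.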

[5] = test system: Candida albicans; experiment: Antifungal activity against Candida albicans DAY185 assessed as inhibition of hyphae formation at 50 uM after 6 hrs by phase contrast microscopic analysis; format: functional, organism-based; outline: as §2
[6] = test system: Candida albicans; experiment: Antifungal activity against Candida albicans DAY185 assessed as inhibition of hyphae formation after 6 hrs by phase contrast microscopic analysis; format: functional, organism-based; outline: as §2
[7] = test system: Candida albicans; experiment: Antifungal activity against Candida albicans DAY185 assessed as inhibition of germ tube formation at 50 uM after 6 hrs by phase contrast microscopic analysis; format: functional, organism-based; outline: as §2
[8] = test system: Candida albicans; experiment: Antifungal activity against Candida albicans DAY185 assessed as inhibition of biofilm formation at 0.2 to 100 uM administered 8 hrs after microbial seeding in 96-well microplate followed by 48 hrs incubation by XTT assay; format: functional, organism-based
Outline: (§3)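 Time-of-addition variant of the biofilm assay: compound 100 to 0.2 μM added at -0.5, 0, 2, 4, 6 or 8 h after seeding in RPMI 1640/MOPS; at 48 h wells washed twice with PBS, biofilm quantified by XTT; triplicate in each of three trials; IC50 for 50% reduction of biofilm formation from curve fitting.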

[9] = test system: MIA PaCa-2; experiment: Cytotoxicity against human MIAPaCa2 up to 200 uM after 24 hrs by MTT assay; format: cell-based; conditions: mia paca-2, 24 h; outline: as §1
[10] = test system: Candida albicans; experiment: Antifungal activity against Candida albicans DAY185 assessed as inhibition of biofilm formation at 0.2 to 100 uM administered 2 to 4 hrs after microbial seeding in 96-well microplate followed by 48 hrs incubation by XTT assay; format: functional, organism-based; outline: as §3
[11] = test system: Candida albicans; experiment: Antifungal activity against Candida albicans DAY185 assessed as inhibition of biofilm formation at 0.2 to 100 uM administered 6 hrs after microbial seeding in 96-well microplate followed by 48 hrs incubation by XTT assay; format: functional, organism-based; outline: as §3

CC1(C)C=Cc2c(ccc3c2[N+]([O-])=C2C3=C[C@@]34NC(=O)[C@]5(CCCN5C3=O)C[C@H]4C2(C)C)O1 [AVRAINVILLAMIDE]
MIC [1]: > 200 µM
IC50 [2]: 43.3 µM
IC50 [3]: 11.3 µM

CC(C)=CCC/C(C)=C/CC/C(C)=C/CO [FARNESOL]
MIC [1]: > 200 µM
IC50 [2]: 129 µM

CC1(C)C=Cc2c(ccc3c2NC(=O)[C@@]32C[C@@]34NC(=O)[C@]5(CCCN5C3=O)C[C@H]4C2(C)C)O1 [NOTOAMIDE B]
MIC [1]: > 200 µM
IC50 [2]: 109 µM

CC1(C)C=Cc2c(ccc3c4c([nH]c23)C(C)(C)[C@@H]2C[C@]35CCCN3C(=O)[C@]2(NC5=O)[C@H]4O)O1 [NOTOAMIDE R]
MIC [1]: > 200 µM
IC50 [2]: 97.3 µM

CC1(C)C=Cc2c(ccc3c2NC(=O)[C@@]32[C@H](O)[C@@]34NC(=O)[C@]5(CCCN5C3=O)C[C@H]4C2(C)C)O1 [SCLEROTIAMIDE]
MIC [1]: > 200 µM
IC50 [2]: 93.5 µM

CC1(C)C=Cc2c(ccc3c4c([nH]c23)C(C)(C)[C@@H]2C[C@]35CCCN3C(=O)[C@@]2(C4)NC5=O)O1 [STEPHACIDIN A]
MIC [1]: > 200 µM
IC50 [2]: 55.2 µM

C/C=C/C=C/C=C/[C@H]1C[C@@H](O)CC(=O)[C@@H]1C [WAIKIALIDE A]
MIC [1]: > 200 µM
Activity [4]: Active
inhibition [5]: Active
inhibition [6]: Dose-dependent effect
inhibition [7]: Active
IC50 [2]: 32.4 µM

C/C=C/C=C/C=C/[C@H]1C[C@@H](O)C[C@@H](O)[C@@H]1C [WAIKIALIDE B]
MIC [1]: > 200 µM
IC50 [2]: 97 µM

CC1(C)C=Cc2c(ccc3c2[N+]([O-])=C2C(C)(C)[C@@H]4C[C@]56CCCN5C(=O)[C@]4(NC6=O)[C@H]4N5C(=O)[C@@]67CCCN6C(=O)[C@@]56[C@H](c5c([nH]c8c9c(ccc58)OC(C)(C)C=C9)C(C)(C)[C@@H]6C7)[C@]234)O1 [WAIKIALOID A]
MIC [1]: > 200 µM
Activity [4]: Active
inhibition [5]: Active
inhibition [8]: inactive
Activity [9]: Non-toxic
inhibition [6]: Dose-dependent effect
inhibition [7]: Active
IC50 [2]: 1.4 µM
inhibition [2]: Dose-dependent effect
inhibition [10]: Active
inhibition [11]: inactive

CC1(C)C=Cc2c(ccc3c2[N+]([O-])=C2C(C)(C)[C@@H]4C[C@]56CCCN5C(=O)[C@]4(NC6=O)[C@H]4N5C(=O)[C@@]67CCCN6C(=O)[C@@]56[C@@H]([C@]234)[C@]2(O)C(=[N+]([O-])c3c2ccc2c3C=CC(C)(C)O2)C(C)(C)[C@@H]6C7)O1 [WAIKIALOID B]
MIC [1]: > 200 µM
IC50 [2]: 46.3 µM
IC50 [3]: 8.2 µM
